Screens (PubChem BioAssay)
Insulin prom act: TRM-6 insulin promoter activation | TRM-6 cells, insulin promoter eGFP reporter, imaging; plate-scaled: unstimulated 0, stimulated control 100 | activation, % at 2 µM | 130,000 compounds, 0.81% hits | AID 1296;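 active means activation at 2 µM above a set limit, confirmed on inspection of the cell images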;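 further: share of cells whose green reporter signal exceeds an intensity cutoff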
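System – human fetal islet-derived TRM-6 cells with tamoxifen-inducible insulin promoter–eGFP reporter · Amount – 1,000 cells per well · Schedule – overnight tamoxifen, then two-day compound incubation at 37 °C · Detection – high-content imaging of fixed cells with Hoechst nuclear stain · Read-out – percent cells above green-intensity threshold, converted to percent activation versus plate controls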
Starred values were filed as active, the others as inactive. This excerpt belongs to a sample that is enriched for hits.

SMILES	Insulin prom act
COc1ccc(-n2c(C)cc(/C=C3\SC(=S)N(Cc4ccco4)C3=O)c2C)cc1	244.8*
CN1CCN(C(c2ccccc2)c2nnnn2Cc2ccccc2)CC1 (centres undefined)	0.0
CCN(CC)c1ccc(NC(=O)c2ccccc2)cc1S(=O)(=O)Nc1ccccc1OC	-4.6
CCc1cc2c(-n3nc(C)cc3C)ncnc2s1	342.9
CCn1c(=O)c2ccccc2n2c(SCC(=O)NCc3cccs3)nnc12	136.4*
COc1ccc(S(=O)(=O)Nc2ccccc2OC)cc1NC(=O)CC1CC2CCC1C2 (centres undefined)	-1.6
CCOC(=O)C1CCCN(C(=O)c2cccs2)C1 (centres undefined)	168.8
CC(C)CNC(=O)c1cccc(NC(=O)Cc2ccc(Br)cc2)c1	154.5
Cc1cc(=O)oc2cc(Oc3ccc([N+](=O)[O-])cc3[N+](=O)[O-])ccc12	2.7
CC(=O)Nc1ccc(S(=O)(=O)N(Cc2ccccc2)C(C)C)cc1	2.7
COC(=O)c1ccccc1NC(=O)c1ccc(COc2ccccc2)o1	584.6*
CC1=CC(C)(C)N(C(=O)CSc2nncn2C)c2ccccc21	630.8*
O=C(NCc1cccnc1)C(=O)NCC1OCCN1S(=O)(=O)c1ccccc1 (centres undefined)	7.3
CC(C)CNC(=O)CC(=O)NN=C1CCCC1	-7.1
COc1ccc(-c2cc(C(F)(F)F)c(C#N)c(SCC(=O)Nc3ccc(C)cc3)n2)cc1	8.1
Cn1nc(C(=O)NCc2ccc(F)cc2)c2ccccc2c1=O	60.0
COC(=O)c1ccccc1NC(=O)c1ccccc1N(C)S(C)(=O)=O	4.5
CC(C)(C)C(=O)CC(=O)Nc1ccc(Cl)c(N)c1	0.0
Cc1nn(C(=O)c2ccccc2)c2c1C(=O)CC(C)(C)C2	27.6
Cc1ccc(C(=O)Nc2nc(C)c(C(=O)Nc3ccc4c(c3)CCC4)s2)cc1	-6.7
Cc1cc(C)cc(NC(=O)c2cccn2-c2ncc(C(F)(F)F)cc2Cl)c1	175.0*
COc1ccc(OC)c(C2C3CN(C(C)C)CC=C3C(C#N)=C(N)C2(C#N)C#N)c1 (centres undefined)	478.6*
O=C(Nc1ccccc1N1CCOCC1)c1ccc2c(c1)OCO2	366.7*
O=C(Cc1cccs1)Nc1ccc(NC(=O)c2ccco2)cc1	0.0
O=C(NC1CCCCC1)C(c1cc2c(cc1[N+](=O)[O-])OCO2)N1CCCCC1 (centres undefined)	0.0
SMILES	Insulin prom act
CCn1c(SCC(=O)NCc2cccs2)nc2c1c(=O)n(C)c(=O)n2C	-8.8
CCN(CC)c1ccc2c(Cl)c(Br)c(=O)oc2c1	133.3*
N#CC1=C(N)Oc2n[nH]c(-c3cccs3)c2C1C1CCCCC1 (centres undefined)	110.0*
Cc1csc(NC(=O)CSc2nncc(=O)n2N)n1	0.0
CCC(C)(C)NC(=O)CN(Cc1cccs1)C(=O)CCC(=O)Nc1nccs1	6.7
COCCCNC(=S)N1CCC(NC(=O)c2ccco2)CC1	-2.6
O=C(CN1C(=O)NC2(CCCCCC2)C1=O)Nc1ccc(S(=O)(=O)N2CCOCC2)cc1	-2.9
CCCCn1ccnc1C(=O)c1cc(S(=O)(=O)N2CCOCC2)ccc1C	88.9*
Cc1cccc(-n2cnc3cc(C(=O)N4CCc5ccccc54)ccc32)c1	-8.6
O=C(NCc1ccco1)c1cnn2c(C(F)F)cc(-c3ccccc3)nc12	-9.6
COC(=O)c1cccc(Cn2nc(C)c([N+](=O)[O-])c2C)c1	0.0
COc1cc(C(=O)Nc2ccccn2)cc(OC)c1OC	9.5
CC(C)Sc1ncc(S(=O)(=O)c2ccccc2)c(=O)[nH]1	106.3
Cc1ccc(-n2cccc2/C=C2\C(=N)N3N=C(c4ccco4)SC3=NC2=O)cc1	8.3
CCN(CC(=O)Nc1ccccc1OC)CC(=O)Nc1c(Cl)ccc(C)c1Cl	0.0
Cc1cc(C(F)F)n2ncc(C(=O)NCc3ccccc3F)c2n1	7.1
CC[n+]1c(C=C2C=C(C)OC(C)=C2)sc2ccccc21	809.1*
COc1ccc(NS(=O)(=O)c2ccc(SC)cc2)cc1	0.0
C=CCN=C(NC#N)SCc1ccccc1Cl	6.1
Cc1cc(C)n(-c2nc3c(c(=O)n(C)c(=O)n3C)n2CC(O)COc2ccccc2C)n1 (centres undefined)	-76.9
CC(C)(C)NC(=O)C1CCN(C(=O)c2ccc(Br)cc2)CC1	244.2
O=S(=O)(c1ccc2c(c1)nc(COc1ccc(Cl)cc1)n2CC1CCCO1)N1CCOCC1 (centres undefined)	-100.0
Cc1cccc(N2CCN(Cc3nc(-c4cccc(Oc5ccccc5)c4)oc3C)CC2)n1	8.7
CCCCC/C(=N\NC(=O)CCC(=O)NCc1ccccc1)c1ccccc1	371.4*
C=CCn1c(SCCC)nc(O)cc1=O	5.6
SMILES	Insulin prom act
CCC(=O)/C=C1/Sc2ccccc2N1CC	328.6
CCOc1ccc2sc(NS(=O)(=O)c3ccc(OC)c(OC)c3)nc2c1	-7.9
Cc1ccc(Cl)cc1NC(=S)NCCCSC1CCCCC1	9.1
N#CCCN(Cc1cccnc1)C(=S)Nc1ccc(OC(F)F)cc1	109.1
COc1ccccc1N1CCN(C(CNS(=O)(=O)c2ccc(C)cc2)c2cccnc2)CC1 (centres undefined)	75.7*
CC(=O)N(C)c1ccc(NC(=O)c2ccco2)cc1	-2.9
CCN1C/C(=C/c2cccc([N+](=O)[O-])c2)C(=O)/C(=C/c2cccc([N+](=O)[O-])c2)C1	-100.0
CC(C)CC(C(=O)NC(C)(C)C)N(CC1CCCO1)C(=O)c1snc(C(N)=O)c1N (centres undefined)	133.3
